# According to ChEMBL document CHEMBL5143713, “Multitarget, Selective Compound Design Yields Potent Inhibitors of a Kinetoplastid Pteridine Reductase 1” (J Med Chem, 2022):
# pEC50, pIC50: −log10 of the molar value.
# Key:
# [1] = Cytotoxicity against human THP-1 derived macrophages by colorimetric MTT assay; format: toxicity, cell-based, Macrophage; settings: THP-1 derived macrophages
# Outline: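 CC50 from at least three independent MTT colorimetric cytotoxicity runs on THP-1-derived macrophages. Selectivity index is CC50 (or lower CC50 interval estimate) divided by antiparasitic EC50.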
# Pteridine reductase 1 = target: T1, Pteridine reductase 1 (Leishmania major, UniProt Q01782); assay: Inhibition of recombinant Leishmania major PTR1 expressed in Escherichia coli BL21 (DE3) cells using H2B as substrate in presence of cytochrome c and NADPH by envision multilabel reader
# T1 sequence (Q01782 whole entry): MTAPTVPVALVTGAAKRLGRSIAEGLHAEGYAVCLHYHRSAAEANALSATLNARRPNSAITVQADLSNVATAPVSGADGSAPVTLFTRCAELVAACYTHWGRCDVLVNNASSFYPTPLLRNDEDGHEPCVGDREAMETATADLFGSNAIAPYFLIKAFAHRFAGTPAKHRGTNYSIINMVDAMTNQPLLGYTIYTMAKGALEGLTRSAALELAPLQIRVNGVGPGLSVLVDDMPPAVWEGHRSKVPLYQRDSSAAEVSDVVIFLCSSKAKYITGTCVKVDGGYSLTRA
# [2] = target: T2, Pteridine reductase, putative (Trypanosoma brucei, UniProt Q581W1); assay: Inhibition of recombinant Trypanosoma brucei PTR1 expressed in Escherichia coli BL21 (DE3) cells using H2B as substrate in presence of cytochrome c and NADPH by envision multilabel reader
# T2 sequence (Q581W1 whole entry): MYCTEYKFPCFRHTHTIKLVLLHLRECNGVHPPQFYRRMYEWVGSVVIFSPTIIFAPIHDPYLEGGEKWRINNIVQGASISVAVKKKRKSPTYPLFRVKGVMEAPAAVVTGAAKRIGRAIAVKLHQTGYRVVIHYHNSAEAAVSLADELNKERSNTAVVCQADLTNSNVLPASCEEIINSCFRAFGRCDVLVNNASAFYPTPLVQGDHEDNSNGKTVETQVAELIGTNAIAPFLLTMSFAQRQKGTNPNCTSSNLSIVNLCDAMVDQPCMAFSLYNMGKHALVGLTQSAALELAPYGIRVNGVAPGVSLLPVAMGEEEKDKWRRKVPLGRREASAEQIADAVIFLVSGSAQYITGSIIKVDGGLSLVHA
# 786-0 = assay: Mitochondrial toxicity in human 786-0 cells at 10 uM incubated with compound for 6 hrs followed by incubation with MitoTracker Red chloromethyl-X-rosamine dye for 45 mins by imaging analysis relative to control; format: cell-based; settings: 786-0, 6 h
# Outline: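 Tested at 10 μM. 786-O cells kept in RPMI-1640 with 2 mM glutamine, 10% FCS, streptomycin 100 μg/mL and penicillin G 100 U/mL. Mitochondrial toxicity read as MitoTracker Red (chloromethyl-X-rosamine) uptake by high-content imaging.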
# [3] = test system: Trypanosoma brucei brucei; assay: Antitrypanosomal activity against bloodstream form of Trypanosoma brucei brucei Lister 427 assessed as parasite growth inhibition incubated for 72 hrs by resazurin dye based analysis; format: functional, organism-based; settings: Lister 427, 72 h
# [4] = test system: Trypanosoma brucei brucei; assay: Antitrypanosomal activity against bloodstream form of Trypanosoma brucei brucei Lister 427 assessed as parasite growth inhibition at 10 uM incubated for 72 hrs by resazurin dye based analysis relative to control; format: functional
# [5] = target: Bifunctional dihydrofolate reductase-thymidylate synthase (Leishmania major, UniProt P07382); assay: Inhibition of recombinant Leishmania major DHFR-TS expressed in Escherichia coli BL21 (DE3) cells using dihydrofolate as substrate in presence of NADPH by spectrophotometric analysis
# A549 = assay: Cytotoxicity against human A549 cells at 10 uM measured after 48 hrs by Celltiter-Glo assay relative to control; format: toxicity, cell-based; settings: a549, 48 h
# Outline: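 Tested at 10 μM. A549 cells grown in DMEM with 10% FCS, streptomycin 100 μg/mL and penicillin G 100 U/mL. Viability read as cellular ATP by CellTiter-Glo luminescence.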
# [6] = target: Bifunctional dihydrofolate reductase-thymidylate synthase (Trypanosoma brucei brucei, UniProt Q27783); assay: Inhibition of recombinant Trypanosoma brucei DHFR-TS expressed in Escherichia coli BL21 (DE3) cells using dihydrofolate as substrate in presence of NADPH by spectrophotometric analysis
# [7] = test system: human DHFR versus Trypanosoma brucei PTR1; assay: Selectivity index, ratio of IC50 for human DHFR to IC50 for Trypanosoma brucei PTR1; format: toxicity; settings: read-out: Ratio IC50
# [8] = test system: human DHFR versus Leishmania major DHFR; assay: Selectivity index, ratio of IC50 for human DHFR to IC50 for Leishmania major DHFR; format: toxicity; settings: read-out: Ratio IC50
# Dihydrofolate reductase = target: T3, Dihydrofolate reductase (Homo sapiens, UniProt P00374); assay: Inhibition of recombinant human DHFR expressed in Escherichia coli BL21 (DE3) cells using dihydrofolate as substrate in presence of NADPH by spectrophotometric analysis; format: toxicity
# T3 sequence (P00374 whole entry): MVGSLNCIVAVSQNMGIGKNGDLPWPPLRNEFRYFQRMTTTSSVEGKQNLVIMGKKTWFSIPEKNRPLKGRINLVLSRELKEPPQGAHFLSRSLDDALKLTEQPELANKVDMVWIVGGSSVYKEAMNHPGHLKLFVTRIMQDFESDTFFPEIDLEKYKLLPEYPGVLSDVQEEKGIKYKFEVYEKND
# [9] = test system: human DHFR versus Trypanosoma brucei DHFR; assay: Selectivity index, ratio of IC50 for human DHFR to IC50 for Trypanosoma brucei DHFR; format: toxicity; settings: read-out: Ratio IC50
# [10] = test system: human DHFR versus Leishmania major PTR1; assay: Selectivity index, ratio of IC50 for human DHFR to IC50 for Leishmania major PTR1; format: toxicity; settings: read-out: Ratio IC50
# Sequence of Bifunctional dihydrofolate reductase-thymidylate synthase (Trypanosoma brucei brucei, UniProt Q27783) (Q27783 whole entry): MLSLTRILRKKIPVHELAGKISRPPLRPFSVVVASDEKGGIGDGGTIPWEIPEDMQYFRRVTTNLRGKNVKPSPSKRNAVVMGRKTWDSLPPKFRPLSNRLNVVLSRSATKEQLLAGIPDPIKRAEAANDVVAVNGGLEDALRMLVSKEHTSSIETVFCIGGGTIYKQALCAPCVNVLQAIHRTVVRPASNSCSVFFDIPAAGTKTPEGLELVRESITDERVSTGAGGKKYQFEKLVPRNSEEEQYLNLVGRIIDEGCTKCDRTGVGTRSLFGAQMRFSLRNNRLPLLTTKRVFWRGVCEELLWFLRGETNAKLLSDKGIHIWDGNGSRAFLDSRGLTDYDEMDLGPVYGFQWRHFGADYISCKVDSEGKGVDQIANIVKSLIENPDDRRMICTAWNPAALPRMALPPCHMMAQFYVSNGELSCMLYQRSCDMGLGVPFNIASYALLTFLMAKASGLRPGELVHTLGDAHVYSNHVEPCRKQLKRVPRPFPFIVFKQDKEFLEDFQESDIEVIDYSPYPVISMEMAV
# Sequence of Bifunctional dihydrofolate reductase-thymidylate synthase (Leishmania major, UniProt P07382) (P07382 whole entry): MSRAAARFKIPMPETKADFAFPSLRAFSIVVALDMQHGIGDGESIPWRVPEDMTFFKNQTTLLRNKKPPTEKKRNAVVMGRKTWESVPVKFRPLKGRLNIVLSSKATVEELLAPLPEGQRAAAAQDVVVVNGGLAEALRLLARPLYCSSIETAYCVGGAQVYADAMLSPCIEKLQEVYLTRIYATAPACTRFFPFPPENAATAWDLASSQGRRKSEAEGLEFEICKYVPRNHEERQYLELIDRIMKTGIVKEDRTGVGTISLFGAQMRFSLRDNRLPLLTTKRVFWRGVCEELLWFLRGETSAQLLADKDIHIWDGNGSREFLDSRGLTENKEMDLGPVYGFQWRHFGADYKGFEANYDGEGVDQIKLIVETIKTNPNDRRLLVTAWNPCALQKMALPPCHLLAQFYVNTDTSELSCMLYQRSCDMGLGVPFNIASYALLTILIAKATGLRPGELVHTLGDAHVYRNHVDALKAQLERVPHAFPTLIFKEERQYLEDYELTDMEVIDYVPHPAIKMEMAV
Structure (SMILES),CC50 [1] [µM],pIC50 (Pteridine reductase 1),pIC50 [2],Activity (786-0) [%],pEC50 [3],inhibition at 10 µM [4] [%],pIC50 [5],Activity (A549) [%],pIC50 [6],selectivity ratio [7],selectivity ratio [8],pIC50 (Dihydrofolate reductase),selectivity ratio [9],selectivity ratio [10]
COc1ccc(Oc2ccc(CN(Cc3ccccc3)Cc3cnc4nc(N)nc(N)c4n3)cc2)cc1,12.5,6.82,6.62,0,5.34,100,,,,,,,,
NC(=O)C1CCN(C(=O)c2ccc(NCc3cnc4nc(N)nc(N)c4n3)cc2)CC1,,,6.09,0,,,5.95,0,5.54,,,,,
CCCOC(=O)C1CCN(C(=O)c2ccc(N(C)Cc3cnc4nc(N)nc(N)c4n3)cc2)CC1,,6.39,7.52,0,,,6.82,0,5.52,300,59,5.05,3,22
Nc1nc(N)c2nc(CNc3ccc(C(=O)N4CCC(C(=O)O)CC4)cc3)cnc2n1,,,5.76,0,,,6.22,0,5.86,,,,,
CCN(Cc1cnc2nc(N)nc(N)c2n1)c1ccc(C(=O)N2CCC(C(=O)OC)CC2)cc1,,4.88,7.05,0,,,6.34,100,6.21,48,9,5.37,7,
COC(=O)C1CCN(C(=O)c2ccc(NCc3cnc4nc(N)nc(N)c4n3)cn2)CC1,,,6.26,0,,,5.87,,5.59,,,4.22,,
COC(=O)C1CCN(C(=O)c2cccc(NCc3cnc4nc(N)nc(N)c4n3)c2)CC1,,5.77,6.82,,,,,,,393,2,4.23,3,35
Nc1nc(N)c2nc(CNc3ccc(C(=O)NCCc4ccccc4)cc3)cnc2n1,,7.52,> 10.00,13,,,6.14,100,6.01,> 403000,56,4.39,41,1340
CN(Cc1cnc2nc(N)nc(N)c2n1)c1ccc(C(=O)N2CCCCC2)cc1,,6.85,8.00,15,,,5.69,,5.84,2980,15,,21,213
COC(=O)C1CCN(C(=O)c2ccc(SCc3cnc4nc(N)nc(N)c4n3)nc2)CC1,,7.22,9.00,20,,,5.03,,5.62,89000,10,4.05,37,1480
Nc1nc(N)c2nc(CNCc3ccc(Oc4ccccc4)cc3)cnc2n1,,6.01,6.72,0,,,,,,526,1,,1,102
CCOC(=O)C1CCN(C(=O)c2ccc(N(C)Cc3cnc4nc(N)nc(N)c4n3)cc2)CC1,,6.35,7.40,0,,,6.89,,5.05,300,90,4.92,1,27
COC(=O)C1CCN(C(=O)c2ccc(NCc3cnc4nc(N)nc(N)c4n3)cc2)CC1,,,6.96,0,,,6.21,100,4.69,,,4.29,,
Nc1nc(N)c2nc(C(=O)NCc3ccccc3)cnc2n1,,5.26,8.00,0,,,,100,,10000,1,,1,18
NC(=O)C1CCN(C(=O)Cc2ccc(N(CCCO)Cc3cnc4nc(N)nc(N)c4n3)cc2)CC1,,6.77,8.00,0,,30,5.94,,4.74,,,,,
COc1cc(Oc2ccc(CNCc3cnc4nc(N)nc(N)c4n3)cc2)cc(OC)c1OC,,6.77,6.46,0,,,,100,,286,1,,1,588
CCOC(=O)C1CCCN1C(=O)c1ccc(NCc2cnc3nc(N)nc(N)c3n2)cc1 (stereo not drawn),,,,0,,,5.92,,6.01,0.08,8,,10,
CCOC(=O)C1CCN(C(=O)c2ccc(N(CC)Cc3cnc4nc(N)nc(N)c4n3)cc2)CC1,,7.00,9.00,,,,6.74,,6.64,,,4.89,,
C#CCN(Cc1cnc2nc(N)nc(N)c2n1)c1ccc(C(=O)N2CCC(C(=O)OC)CC2)cc1,,6.49,7.40,,,,6.15,,5.93,1950,110,4.11,66,244
COc1ccc(CNC(=O)c2ccc(CNCc3cnc4nc(N)nc(N)c4n3)cc2)cc1,,5.83,6.89,0,,,,,,769,1,,1,68
COC(=O)C1CCN(C(=O)c2ccc(N(C)Cc3cnc4nc(N)nc(N)c4n3)cc2)CC1,,,7.30,0,,,6.59,100,6.57,,,4.36,,
Nc1nc(N)c2nc(CNc3cccc4ccccc34)cnc2n1,,8.00,8.00,0,,,5.82,0,6.35,440,3,5.36,10,440
COc1ccc(CNC(=O)c2ccc(CNCc3cnc4nc(N)nc(N)c4n3)cc2)cc1OC,,5.80,6.66,0,,,,,,455,1,,2,64
Nc1nc(N)c2nc(C(=O)NCc3cccc(C(F)(F)F)c3)cnc2n1,,6.48,8.00,0,,,,100,,10000,1,,1,303
